Consider 15 compounds from ChEMBL document CHEMBL1142521 (J Med Chem, 2008).

SMILES strings stand for the structures. Some results are limits rather than exact numbers.

Data set [1] in a line: Chemical stability in Bronsted and Lewis acid. Format: physicochemical.
Data set [2] in a line: Inhibition of Hedgehog pathway-dependent oxysterol-induced mouse C3 H10T1/2 cell differentiation assessed as alkaline phosphatase production after 72 hrs. It is filed as functional, cell-based. Conditions: C3H 10T1/2, 72 h. In a few lines: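 Murine progenitor C3H10T1/2 cells were induced with oxysterol to differentiate into osteoblasts in culture, and Hh pathway inhibition was taken as the effect on this differentiation. The number of determinations is reported per value.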

Data set [3] can be described thus: Elimination half life in CD1 mouse at 5 mg/kg, po by LC-MS/MS analysis. Format: ADME, organism-based. Also on record: dose 5 mg/kg, route oral. The following applies: in vivo, read-out: beta t1/2 (converted). The gist of the method: (§1)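 Hydrochloride salt was dissolved in sterile water for injection containing 30% (w/w) 2-hydroxypropyl-β-cyclodextrin and given to CD-1 mice intravenously and orally. Plasma was sampled at selected time points, proteins were precipitated, and drug levels were quantified by LC-MS/MS.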

The subject of data set [4] is Mus musculus. As to the kind of experiment: Volume of distribution in CD1 mouse at 5 mg/kg, po by LC-MS/MS analysis. Format: ADME, organism-based. Also on record: dose 5 mg/kg, route oral. Conditions: in vivo. The gist of the method:
as §1

A short description of data set [5]: Oral bioavailability in CD1 mouse at 5 mg/kg by LC-MS/MS analysis. It is filed as ADME, organism-based. Conditions: in vivo. The gist of the method: as §1
Data set [6] is described as follows: Chemical stability in simulated gastric fluid after 60 mins. It is filed as physicochemical. The following applies: read-out: Stability. The gist of the method: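 Test material incubated in simulated gastric fluid for 60 min; read-out is the percentage of parent compound remaining.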

As a reminder, the EC50 is the midpoint of the concentration-response curve. On to `C[C@@H]1CN[C@H]2[C@@H](C)[C@@]3(CC[C@H]4[C@@H]5CC=C6C[C@@H](O)CC[C@]6(C)[C@H]5C[C@@]45C[C@]53C)O[C@@H]2C1` [CYCLOPROPYL CYCLOPAMINE], for which the Stability entry in data set [1] is “Stable”. Further, the EC50 in data set [2] is greater than 2 µM.
The term bioavailability denotes the share of a dose that reaches the circulation, judged against a reference dose that is usually intravenous. The low end stands for little systemic uptake, the high end for much systemic uptake. For `CC1=C2C[C@H]3[C@@H](CCC4=CC(=O)CC[C@@]43C)[C@@H]2CC[C@@]2(C1)O[C@@H]1C[C@H](C)CN[C@H]1[C@H]2C.Cl`, the half-life in data set [3] was 3.2 h. This compound came in with a Vd in data set [4] of 18 L/kg. In data set [5], this compound displayed a bioavailability of 80%.
Consider `COCCOCCN1C[C@@H](C)C[C@H]2O[C@]3(CC[C@@H]4C(=C(C)C3)C[C@H]3[C@H]4CCC4=CC(=O)CC[C@@]43C)[C@H](C)[C@@H]21`, for which the EC50 in data set [2] came to 0.4 µM.
With `CC1=C2C[C@H]3[C@@H](CC=C4C[C@@H](O)CC[C@@]43C)[C@@H]2CC[C@]12O[C@@H]1C[C@H](C)CN[C@H]1[C@H]2C` [CYCLOPAMINE], the remaining at 1 h in data set [6] was 60%. In data set [2], the EC50 came to 0.17 µM.
As to `CC1=C2C[C@H]3[C@@H](CCC4=CC(=O)CC[C@@]43C)[C@@H]2CC[C@@]2(C1)O[C@@H]1C[C@H](C)CN(Cc3ccccc3)[C@H]1[C@H]2C`, the EC50 in data set [2] is greater than 2 µM.
In the case of `CC1=C2C[C@H]3[C@@H](CCC4=CC(=O)CC[C@@]43C)[C@@H]2CC[C@@]2(C1)O[C@@H]1C[C@H](C)CN[C@H]1[C@H]2C`, the remaining at 1 h in data set [6] was 98%. In addition, the EC50 in data set [2] was 0.2 µM.
As to `CC1=C2C[C@H]3[C@@H](CCC4=CC(=O)CC[C@@]43C)[C@@H]2CC[C@@]2(C1)O[C@@H]1C[C@H](C)CN(CCOCCO)[C@H]1[C@H]2C`, in data set [2], the EC50 is greater than 1 µM.
`CC1=C2C[C@H]3[C@@H](CCC4=CC(=O)CC[C@@]43C)[C@@H]2CC[C@@]2(C1)O[C@@H]1C[C@H](C)CN(C)[C@H]1[C@H]2C`: in data set [2], the EC50 turned out to be 0.4 µM.
Turning to `CC1=C2C[C@H]3[C@@H](CC=C4C[C@@H](O)CC[C@@]43C)[C@@H]2CC[C@@]2(C1)O[C@@H]1C[C@H](C)CN[C@H]1[C@H]2C`, the concentration giving a half-maximal response (EC50) in data set [2] is greater than 2.5 µM.
As for `C[C@H]1C[C@H]2O[C@]3(CC[C@H]4[C@@H]5CC=C6C[C@@H](O)CC[C@]6(C)[C@H]5C[C@@]45C[C@]53C)[C@H](C)[C@@H]2N(C(=O)OCC2c3ccccc3-c3ccccc32)C1`, in data set [1], the Stability result is recorded as “Stable”.
For the compound `CC1=C2C[C@H]3[C@@H](CCC4=CC(=O)CC[C@@]43C)[C@@H]2CC[C@@]2(C1)O[C@@H]1C[C@H](C)CN(O)[C@H]1[C@H]2C`, the EC50 in data set [2] amounted to 0.8 µM.
On to `CC1=C2C[C@H]3[C@@H](CCC4=CC(=O)CC[C@@]43C)[C@@H]2CC[C@@]2(C1)O[C@@H]1C[C@H](C)CN(CCCl)[C@H]1[C@H]2C`, for which the EC50 in data set [2] was greater than 2.5 µM.
As for `CC(=O)N1C[C@@H](C)C[C@H]2O[C@]3(CC[C@@H]4C(=C(C)C3)C[C@H]3[C@H]4CCC4=CC(=O)CC[C@@]43C)[C@H](C)[C@@H]21`, in data set [2], the EC50 stood at 0.12 µM.
With `CC1=C2C[C@H]3[C@@H](CCC4=CC(=O)CC[C@@]43C)[C@@H]2CC[C@@]2(C1)O[C@@H]1C[C@H](C)CN(CCNC(=O)CCCCCNC(=O)CCc3ccccc3)[C@H]1[C@H]2C`, the EC50 in data set [2] came to 0.01 µM.
On the same count and under the same terms, to `CC1=C2C[C@H]3[C@@H](CCC4=CC(=O)CC[C@@]43C)[C@@H]2CC[C@@]2(C1)O[C@@H]1C[C@H](C)CN(CCNC(=O)CCc3ccccc3)[C@H]1[C@H]2C` belongs 0.02 µM.
